Where “and” joins values, the source holds several entries; their conditions need not be identical. Equal entries are not always repeated.
Test system: Fibroblast
Experiment: Multiplex assay against human fibroblast
Assay type: toxicity, cell-based
Conditions: 10 µM, compound concentration 10 uM
Method in brief: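 Tubulin, mitochondrial-mass and membrane-permeability phenotypes are per cents of healthy-nucleus cells. Cells were gated by CellPathfinder machine learning into Hoechst high-intensity objects or normal cells, normal cells into healthy, pyknosed or fragmented nuclei, and pyknosed cells into mitotic or apoptotic. Before that, live cells stained at seeding with Hoechst33342, BioTracker Green Microtubule Cytoskeleton Dye, MitoTracker Red and Annexin V Alexa Fluor 680 were imaged on a CQ1 microscope at 37°C and 5% CO2 after compound addition.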

SMILES: CCOCCn1cc(C(=O)Nc2ccc(-n3nc(-c4cccnc4)cc3C(F)(F)F)cn2)ccc1=O [BI 1935]
- Population Apoptotic (%) (12 h, replicate 1): 85% and 52% and 61%
- Population Fragmented Nuclei (%) (12 h, replicate 1): 25% and 26% and 24%
- Population Healthy Nuclei (%) (12 h, replicate 1): 45% and 60% and 58%
- Population Hoechst High Intensity Objects (%) (12 h, replicate 1): 20% and 11% and 13%
- Population Membrane Permeable-Phenotype (%) (12 h, replicate 1): 9% and 15% and 6%
- Population Normal (%) (12 h, replicate 1): 79% and 88% and 86%
- Population Pyknosed Nuclei (%) (12 h, replicate 1): 29% and 13% and 17%
- Population Apoptotic (%) (12 h, replicate 2): 100% and 42% and 47%
- Population Membrane Permeable-Phenotype (%) (12 h, replicate 2): 23% and 14% and 8%
- Population Normal (%) (12 h, replicate 2): 62% and 60% and 92%
- Population Tubulin-Different-Phenotype (%) (12 h, replicate 2): 23% and 57% and 64%
- Total Cell Count (12 h, replicate 2): 78 and 61 and 79
- Population Apoptotic (%) (24 h, replicate 1): 60% and 72% and 64%
- Population Fragmented Nuclei (%) (24 h, replicate 1): 35% and 25% and 24%
- Population Healthy Nuclei (%) (24 h, replicate 1): 50% and 61% and 62%
- Population Hoechst High Intensity Objects (%) (24 h, replicate 1): 21% and 14% and 16%
- Population Membrane Permeable-Phenotype (%) (24 h, replicate 1): 8% and 4%
- Population Mitotic Cells (%) (24 h, replicate 1): 40% and 27% and 36%
- Population Normal (%) (24 h, replicate 1): 78% and 85% and 83%
- Population Pyknosed Nuclei (%) (24 h, replicate 1): 14% and 13% and 12%
- Population Apoptotic (%) (24 h, replicate 2): 33% and 28% and 40%
- Population Healthy Nuclei (%) (24 h, replicate 2): 44% and 25% and 66%
- Population Mitotic Cells (%) (24 h, replicate 2): 66% and 71% and 60%
- Population Normal (%) (24 h, replicate 2): 60% and 91%
- Population Tubulin-Different-Phenotype (%) (24 h, replicate 2): 20% and 55% and 44%
- Total Cell Count (24 h, replicate 2): 74 and 58 and 92
- Population Apoptotic (%) (48 h, replicate 1): 55%
- Population Fragmented Nuclei (%) (48 h, replicate 1): 44%
- Population Healthy Nuclei (%) (48 h, replicate 1): 42%
- Population Hoechst High Intensity Objects (%) (48 h, replicate 1): 22%
- Population Membrane Permeable-Phenotype (%) (48 h, replicate 1): 0%
- Population Mitochondria Different-Phenotype (%) (48 h, replicate 1): 40%
- Population Mitotic Cells (%) (48 h, replicate 1): 44%
- Population Normal (%) (48 h, replicate 1): 77%
- Population Pyknosed Nuclei (%) (48 h, replicate 1): 12%
- Population Tubulin-Different-Phenotype (%) (48 h, replicate 1): 86%
- Total Cell Count (48 h, replicate 1): 90
- Population Apoptotic (%) (48 h, replicate 2): 0%
- Population Fragmented Nuclei (%) (48 h, replicate 2): 28%
- Population Healthy Nuclei (%) (48 h, replicate 2): 71%
- Population Hoechst High Intensity Objects (%) (48 h, replicate 2): 9%
- Population Membrane Permeable-Phenotype (%) (48 h, replicate 2): 11%
- Population Mitochondria Different-Phenotype (%) (48 h, replicate 2): 3%
- Population Mitotic Cells (%) (48 h, replicate 2): 0%
- Population Normal (%) (48 h, replicate 2): 90%
- Population Pyknosed Nuclei (%) (48 h, replicate 2): 0%
- Population Tubulin-Different-Phenotype (%) (48 h, replicate 2): 70%
- Total Cell Count (48 h, replicate 2): 42
